Measured values taken from ChEMBL document CHEMBL3864138, “First discovery of novel 3-hydroxy-quinazoline-2,4(1H,3H)-diones as specific anti-vaccinia and adenovirus agents via 'privileged scaffold' refining approach” (Bioorg Med Chem Lett, 2016).

Tests used:
Human adenovirus 2 = test: Antiviral activity against Human adenovirus 2 infected in HEL cells assessed as inhibition of virus-induced cytopathicity; type: functional, cell-based; conditions: Human mastadenovirus C
[1] = Cytotoxicity against HEL cells assessed as alteration of cell morphology after 3 days by microscopic analysis; type: toxicity, cell-based; conditions: human
How it was run: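 HEL cell cultures were checked by microscopy for compound cytotoxicity, reported as MCC. The highest concentration tested was […].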

Vaccinia virus [2] = test: Antiviral activity against Vaccinia virus infected in HEL cells assessed as inhibition of virus-induced cytopathicity; type: functional, cell-based; conditions: Orthopoxvirus vaccinia
Vaccinia virus [3] = test: Potency index, ratio of brivudin EC50 against Vaccinia virus infected in HEL cells to compound EC50 against Vaccinia virus infected in HEL cells; type: functional, Orthopoxvirus vaccinia
Vaccinia virus [4] = test: Potency index, ratio of cidofovir EC50 against Vaccinia virus infected in HEL cells to compound EC50 against Vaccinia virus infected in HEL cells; type: functional, Orthopoxvirus vaccinia

Row | Structure (SMILES) | EC50 (Human adenovirus 2) | MCC at 72 h [1] | EC50 (Vaccinia virus [2]) | Ratio EC50 (Vaccinia virus [3]) | Ratio EC50 (Vaccinia virus [4])
1 | Cn1c(=O)n(O)c(=O)c2cc(-c3cn(Cc4ccc(F)cc4F)nn3)ccc21 | > 100 µM | 100 µM | > 100 µM | – | –
2 | CCn1c(=O)n(O)c(=O)c2cc(-c3cn(Cc4ccc(F)cc4F)nn3)ccc21 | > 100 µM | 20 µM | > 100 µM | – | –
3 | CCn1c(=O)n(O)c(=O)c2cc(-c3cn(Cc4ccccc4C)nn3)ccc21 | > 100 µM | 20 µM | > 100 µM | – | –
4 | CCn1c(=O)n(O)c(=O)c2cc(-c3cn(Cc4ccc(F)cc4)nn3)ccc21 | > 100 µM | 100 µM | > 100 µM | – | –
5 | Nc1ccn([C@H]2CC[C@@H](CO)O2)c(=O)n1 [ZALCITABINE] | 7.2 µM | > 250 µM | – | – | –
6 | Cn1c(=O)n(O)c(=O)c2cc(-c3cn(Cc4ccccc4)nn3)ccc21 | > 100 µM | > 100 µM | > 100 µM | – | –
7 | CCn1c(=O)n(O)c(=O)c2cc(-c3cn(Cc4ccccc4)nn3)ccc21 | 12 µM | > 100 µM | > 100 µM | – | –
8 | Cc1cn([C@H]2C[C@H](F)[C@@H](CO)O2)c(=O)[nH]c1=O [ALOVUDINE] | 10 µM | > 250 µM | – | – | –
9 | CCn1c(=O)n(O)c(=O)c2cc(-c3cn(Cc4ccc([N+](=O)[O-])cc4)nn3)ccc21 | > 100 µM | > 100 µM | 1.7 µM | 8 - 15 | 15
10 | Cn1c(=O)n(O)c(=O)c2cc(-c3cn(Cc4ccc(F)c(F)c4)nn3)ccc21 | > 100 µM | 100 µM | 5 µM | – | –
11 | CCn1c(=O)n(O)c(=O)c2cc(-c3cn(Cc4cccc(F)c4)nn3)ccc21 | 13 µM | > 100 µM | > 100 µM | – | –
12 | Cc1ccccc1Cn1cc(-c2ccc3c(c2)c(=O)n(O)c(=O)n3C)nn1 | > 100 µM | 100 µM | > 100 µM | – | –
13 | Cn1c(=O)n(O)c(=O)c2cc(-c3cn(Cc4ccc(C#N)cc4)nn3)ccc21 | > 100 µM | > 100 µM | > 100 µM | – | –
14 | Cn1c(=O)n(O)c(=O)c2cc(-c3cn(Cc4c(Cl)cccc4Cl)nn3)ccc21 | > 100 µM | > 100 µM | > 100 µM | – | –
15 | Cn1c(=O)n(O)c(=O)c2cc(-c3cn(Cc4cccc(F)c4)nn3)ccc21 | > 100 µM | > 100 µM | > 100 µM | – | –
16 | Cn1c(=O)n(O)c(=O)c2cc(-c3cn(Cc4ccc([N+](=O)[O-])cc4)nn3)ccc21 | > 100 µM | > 100 µM | 2.4 µM | – | –
17 | CCn1c(=O)n(O)c(=O)c2cc(-c3cn(Cc4ccccc4F)nn3)ccc21 | 6.5 µM | > 100 µM | > 100 µM | – | –
18 | CCn1c(=O)n(O)c(=O)c2cc(-c3cn(Cc4c(Cl)cccc4Cl)nn3)ccc21 | > 100 µM | > 100 µM | > 100 µM | – | –
19 | O=c1[nH]c(=O)n([C@H]2C[C@H](O)[C@@H](CO)O2)cc1/C=C/Br [BRIVUDINE] | – | > 250 µM | 15 µM | – | –
20 | Cn1c(=O)n(O)c(=O)c2cc(-c3cn(Cc4ccccc4F)nn3)ccc21 | > 100 µM | > 100 µM | > 100 µM | – | –
21 | COc1ccc(Cn2cc(-c3ccc4c(c3)c(=O)n(O)c(=O)n4C)nn2)cc1 | 12 µM | > 100 µM | > 100 µM | – | –
22 | Cn1c(=O)n(O)c(=O)c2cc(-c3cn(Cc4ccc(F)cc4)nn3)ccc21 | > 100 µM | > 100 µM | > 100 µM | – | –
23 | CCn1c(=O)n(O)c(=O)c2cc(-c3cn(Cc4ccc(F)c(F)c4)nn3)ccc21 | > 100 µM | 20 µM | 1.9 µM | – | –
24 | Cn1c(=O)n(O)c(=O)c2cc(-c3cn(Cc4c(F)cccc4F)nn3)ccc21 | > 100 µM | 100 µM | > 100 µM | – | –
25 | Cn1c(=O)n(O)c(=O)c2cc(-c3cn(Cc4cc(F)ccc4F)nn3)ccc21 | > 100 µM | > 100 µM | > 100 µM | – | –
26 | Nc1ccn(C[C@@H](CO)OCP(=O)(O)O)c(=O)n1 [CIDOFOVIR] | 10 µM | > 250 µM | 25 µM | – | –
27 | CCn1c(=O)n(O)c(=O)c2cc(-c3cn(Cc4cc(F)ccc4F)nn3)ccc21 | > 100 µM | 20 µM | > 100 µM | – | –
28 | CCn1c(=O)n(O)c(=O)c2cc(-c3cn(Cc4c(F)cccc4F)nn3)ccc21 | 8 µM | > 100 µM | > 100 µM | – | –
29 | CCn1c(=O)n(O)c(=O)c2cc(-c3cn(Cc4ccc(C#N)cc4)nn3)ccc21 | > 100 µM | > 100 µM | 15 µM | – | –
30 | CCn1c(=O)n(O)c(=O)c2cc(-c3cn(Cc4ccc(OC)cc4)nn3)ccc21 | 6.2 µM | > 100 µM | > 100 µM | – | –
